Screens deposited in PubChem by Sanford-Burnham Center for Chemical Genomics.
Most compounds without a hit are left out; they make up all but 0.77% or so of the library.
mIAP activ = activators of mouse IAP, primary screen, biochemical, luminescence, uHTS | AID 2805, 2010 | 330,000 tested, 0.24% active | muIAP, CDP-Star luminescence, 30 min; active compounds read high; 1 = vehicle-only enzyme signal, 0 = enzyme-free wells | activation factor at 10 µM;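 active means activation factor of at least 2 at 20 µM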
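Assay system: mouse IAP enzyme; reagent: chemiluminescent substrate CDP-Star; dosing: test compounds delivered from DMSO solution; schedule: 30 min at room temperature; measured by: luminescence from enzymatic CDP-Star hydrolysis; controls: DMSO-only wells and no-enzyme negative control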
hIAP block = human IAP inhibitors, primary screen, biochemical, luminescence, uHTS; Intestinal-type alkaline phosphatase (Homo sapiens), P09923; inhibition, % at 10 µM; 330,000 tested, 0.12% active; purified IAP, CDP-Star luminescence, 30 min;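 active means inhibition reaching a set limit with compound at 10 µM in the primary screen, cut at about 35% in these data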;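 further: plate controls were DMSO wells with enzyme for no effect and no-enzyme buffer wells for full effect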
Target sequence (P09923 whole entry, looked up): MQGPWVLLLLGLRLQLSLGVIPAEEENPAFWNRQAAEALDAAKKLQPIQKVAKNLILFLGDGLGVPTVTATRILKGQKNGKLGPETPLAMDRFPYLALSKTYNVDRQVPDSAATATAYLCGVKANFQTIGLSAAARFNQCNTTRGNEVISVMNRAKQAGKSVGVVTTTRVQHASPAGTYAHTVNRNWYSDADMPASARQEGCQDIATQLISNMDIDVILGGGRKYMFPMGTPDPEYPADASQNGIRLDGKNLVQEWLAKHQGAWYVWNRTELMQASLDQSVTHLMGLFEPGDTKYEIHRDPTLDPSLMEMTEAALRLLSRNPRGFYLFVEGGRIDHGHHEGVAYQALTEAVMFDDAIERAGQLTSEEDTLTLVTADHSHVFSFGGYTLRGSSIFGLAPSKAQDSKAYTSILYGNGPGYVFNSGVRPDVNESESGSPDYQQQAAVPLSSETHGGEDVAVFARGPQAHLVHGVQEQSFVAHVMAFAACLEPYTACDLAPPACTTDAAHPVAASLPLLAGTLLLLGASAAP
bIAP inhibitor = bovine intestinal alkaline phosphatase inhibitors, primary screen, selectivity assay for TNAP inhibitor project, biochemical, bovine IAP, CDP-star luminescence; inhibition, % at 20 µM; purified bovine IAP, 30 min; 190,000 tested, under 10 active;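 active means over 50% inhibition of intestinal alkaline phosphatase at 20 µM in the single-dose screen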
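test system = bovine IAP enzyme | medium = DEA buffer 100 mM, pH 9.8, with MgCl2 1.0 mM, ZnCl2 0.02 mM | detection = luminescence | dosing = single compound dose of 20 µM, 2% DMSO final | incubation = 30 min reaction at room temperature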
bIAP activator = bovine intestinal alkaline phosphatase activators, primary screen, biochemical, bovine IAP, CDP-star luminescence; AID 1016, 2008; purified bovine IAP, 30 min; active compounds read high; fold of DMSO-control signal, blank-subtracted; 200,000 tested, 0.17% active; alkaline phosphatase, intestinal [Bos taurus]; activation factor at 20 µM;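 active means activation factor of 2 or more at 20 µM, a signal rise over negative controls twice the positive control's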
hIAP activ = human IAP activators, primary screen, biochemical, luminescence, uHTS; activation factor at 10 µM; AID 2524, 2010; purified human IAP, CDP-Star luminescence, 30 min; active compounds read high; 1 = vehicle-only enzyme, 0 = enzyme-free background; Intestinal-type alkaline phosphatase (Homo sapiens), P09923; 330,000 tested, 0.16% active;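 active means activation factor of the enzyme at least 2-fold when tested at 20 µM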
mIAP block = inhibitors of mouse IAP, primary screen, biochemical, luminescence, uHTS; purified mouse IAP, CDP-Star luminescence, 30 min; intestinal alkaline phosphatase [Mus musculus]; inhibition, % at 10 µM; 330,000 tested, 0.2% active;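 active means inhibition of at least 40% at 10 µM in the primary screen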;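 further: plate controls were DMSO with enzyme for no effect and no enzyme wells for full effect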
The depositor's hits bear a star; i = inactive; . = no result given.

SMILES	mIAP activ	hIAP block	bIAP inhibitor	bIAP activator	hIAP activ	mIAP block
Cc1nn(Cc2cccc(Oc3ccccc3)c2)c(C)c1NC(=O)NC12CC3CC(CC(C3)C1)C2	6.77*	3.5	-0.4	1	0.965	i
O=c1ncn(-c2cccc(Cl)c2)c2ccccc12	1.02	0.8	.	.	0.992	-2.3
COc1cc(/C=C2/C(=O)NN(c3cccc(F)c3)C2=O)ccc1OC(=O)c1ccco1	0.892	16.4	-108.9	2.1*	0.836	10.8
COc1cccc(C2CN(c3ccc(F)cc3F)N=C2c2cccs2)c1OC (stereo unspecified)	2.04*	-3.1	10.2	0.9	1.03	-104.1
COc1ccc(C(CC(=O)Nc2ccccc2OC)n2cccc2)cc1 (stereo unspecified)	1	-4.7	10.7	0.9	1.05	0.0
CC(C)CCCCCCNC(=S)Nc1ccc(S(=O)(=O)N2CCOCC2)cc1	2.25*	6.0	5.5	0.9	0.94	-124.7
Cc1ccc(C)c(N=Cc2cc3c(cc2[N+](=O)[O-])OCO3)c1	0.666	4.1	7.5	0.9	0.959	33.4
Cc1cccc(NC(=S)NC(C)CCc2ccccc2)c1 (stereo unspecified)	2.17*	-7.8	37.6	0.6	1.08	-117.2
CC(NC(=O)CN(C)Cc1nc2ccccc2c(=O)[nH]1)c1ccccc1 (stereo unspecified)	1.01	-92.5	-115.0	2.1*	1.93	-1.4
COc1cc(NS(=O)(=O)c2ccc(-c3ccc(=O)[nH]n3)o2)cc(OC)c1OC	0.905	16.7	.	.	0.833	9.5
CCOC(=O)C1Nc2ccc(C(=O)O)cc2C2C=CCC12 (stereo unspecified)	0.86	-5.6	.	.	1.06	13.9
COc1ccc(C2(c3ccc(OC)cc3)NC(=O)N(CC(=O)Nc3ccc(OC)c(OC)c3)C2=O)cc1	1.15	-6.3	.	.	1.06	-14.9
CC(Cc1cccs1)NC(=O)Nc1ccc(Cl)c(Cl)c1 (stereo unspecified)	4.01*	-0.2	.	0.5	1	-301.2
Cc1ccc(NC(=O)Nc2ccccc2F)cc1S(=O)(=O)N1CCOCC1	2.58*	-14.7	.	.	1.15	-158.2
COC(=O)c1ccc(NC(=O)Nc2ccc(OC)c(OC)c2)cc1	1.57	-32.1	-22.3	1.2	1.32	-56.7
CCn1cc(C(=O)N[C@@H](C)C(=O)NCCCn2ccnc2)c(=O)c2cc3c(cc21)OCO3	0.94	-47.0	.	.	1.47	6.0
CCOC(=O)c1ccc(NC(=O)NCc2ccccc2)cc1	1.39	-3.4	9.0	0.9	1.03	-38.5
COc1ccc(NC(=O)C2CCC(CNc3c(N4CCC(C)CC4)c(=O)c3=O)CC2)cc1OC (stereo unspecified)	0.999	18.3	-205.8	3.1*	0.817	0.1
O=C(CNc1cccc(Cl)c1)NNC(=S)NCc1ccccc1	0.937	-67.0	0.4	1	1.67	6.3
Cc1ccc(NC(=S)NC2CCSc3ccccc32)cc1 (stereo unspecified)	3.69*	-33.3	.	.	1.33	-268.6
CC(=O)N(C)c1ccc(NC(=O)C(Sc2ccccc2)c2ccccc2)cc1 (stereo unspecified)	1.45	-19.9	-119.4	2.2*	1.2	-45.3
CSCC[C@H](NC(=O)N1CCn2c1nc1ccccc12)C(=O)N1CCCCC1	1	-17.4	.	.	1.17	-0.1
Cc1cccc(NCc2nc3ccccc3n2Cc2ccccc2)c1	1.09	2.0	i	9.5*	0.98	-8.6
CCc1ccccc1NC(=O)Nc1ccc(F)cc1	1.22	-9.8	11.7	0.9	1.1	-22.0
O=C(O)Cn1nc(-c2ccccc2)ccc1=O	0.935	-11.6	.	.	1.12	6.5
SMILES	mIAP activ	hIAP block	bIAP inhibitor	bIAP activator	hIAP activ	mIAP block
CC(C)(C)OC(=O)N1CCC(NC(=O)c2[nH]cnc2C(=O)Nc2ccc(Cl)cc2)CC1	0.974	-64.8	.	.	1.65	2.6
Cc1cccc(OCC(=O)Nc2ncn[nH]2)c1C	1.02	-102.6	.	.	2.03*	-2.2
N#Cc1ccc(OCC(=O)OCC(=O)Nc2sccc2C(N)=O)cc1	0.92	5.5	.	.	0.945	8.0
CCCCOC(=O)c1ccc(NC(=O)Nc2ccc(OC)c(OC)c2)cc1	2.15*	-28.2	19.3	0.8	1.28	-115.3
CCN(CC)c1ccc2cc(-c3nc4ccccc4n3C)c(=O)oc2c1	.	.	-157.8	2.6*	.	.
O=C(CCCN1C(=O)/C(=C\c2ccco2)SC1=S)Nc1ccc2ccccc2c1	0.588	1.1	9.2	0.9	0.989	41.2*
O=C(Nc1cccc(C(F)(F)F)c1)NC1CCN(S(=O)(=O)c2ccc(F)cc2)CC1	2.34*	7.2	11.9	0.9	0.928	-133.8
FC(F)Sc1ccc(NC(=S)NC2CCCCC2)cc1	2.23*	-10.9	26.4	0.7	1.11	-122.8
Cc1cc(C)nc(N2CCCC(C(=O)Nc3nc4ccc(S(C)(=O)=O)cc4s3)C2)n1 (stereo unspecified)	0.961	6.6	-430.5	5.3*	0.934	3.9
COc1ccc(C(CC(=O)Nc2cc(OC)cc(OC)c2)n2cccc2)cc1 (stereo unspecified)	2.22*	-20.0	10.3	0.9	1.2	-122.3
C#CCOCCOCCOCCNc1nc(N2CCN(C(=O)[C@H](Cc3cc4ccccc4[nH]3)n3cc([C@@H](N)C(C)CC)nn3)CC2)nc(N2CCN(C(=O)[C@H](Cc3cc4ccccc4[nH]3)n3cc([C@@H](N)CC(C)C)nn3)CC2)n1 (stereo partly specified)	1.44	13.1	-441.6	5.4*	0.869	-43.9
N#CCCN(C(=O)CN1CCN(S(=O)(=O)c2ccc(Cl)s2)CC1)c1ccc(F)cc1	1.02	14.9	.	.	0.851	-1.9
O=C(CSc1nc(C(F)(F)F)cc(=O)[nH]1)Nc1nccs1	1	0.0	.	.	1	0.0
COc1cccc(NC(=S)NC2CC3CCCC(C2)N3CC(C)C)c1 (stereo unspecified)	2.79*	-10.6	-6.2	1.1	1.11	-179.1
O=C1/C(=C\c2ccco2)SC(=S)N1Cc1ccccc1	0.429	-6.8	10.2	0.9	1.07	57.1*
COC(=O)[C@]1(Cc2ccccc2)N[C@H](CN(C)S(=O)(=O)c2ccc(C(C)(C)C)cc2)[C@@H]2C(=O)N(C)C(=O)[C@@H]21	1.08	-6.9	.	.	1.07	-7.8
C[C@@H]1NC(=O)c2cc([N+](=O)[O-])cc(I)c2OCC[C@@H](C(=O)NC(CC(=O)O)C(N)=O)NC(=O)[C@H](CC(N)=O)NC1=O (stereo partly specified)	0.553	1.2	-21.8	1.2	0.988	44.7*
COc1cccc(/C=N/n2c(-c3n[nH]c4c3CCC4)n[nH]c2=S)c1O	0.781	1.7	6.7	0.9	0.983	21.9
CCOc1ccc2oc(C(=O)Nc3cc(C)ccn3)c(C)c2c1	0.995	-6.2	.	.	1.06	0.5
CC(Cc1cccs1)NC(=O)Nc1ccc(Cl)cc1 (stereo unspecified)	2.3*	-11.9	16.0	0.8	1.12	-129.9
COCCn1c(SC(C)C(=O)NCC2CCCO2)nc2sc3c(c2c1=O)CCC3 (stereo unspecified)	0.923	3.8	.	.	0.962	7.7
